Data as given in publication PMC8915191 (Clinical cancer research : an official journal of the …, 2019).
Where “and” joins values, the source holds several entries; their conditions need not be identical. Equal values may be shown once.

Assays:
[1] = test system: peripheral blood mononuclear cells; assay: Autophagic vesicles in serial PBMC by quantitative electron microscopy; format: in vivo, human; settings: after one week of everolimus alone; 11 patients
How it was run: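 Cancer patients took everolimus 10 mg alone for one week, then HCQ 400 or 600 mg twice daily was added. Serial PBMC were collected before treatment, after one cycle and after two cycles (one week of everolimus alone; one month combined) in a limited number of patients (3 at 400 mg, 8 at 600 mg). PBMC were fixed for quantitative EM of autophagic vesicles.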

[2] = test system: advanced clear cell renal carcinoma (ccRCC); settings: cited from earlier work
mTOR = settings: cited from earlier work
[3] = test system: patients with advanced RCC; settings: human, in vivo, po, 5 weeks
[4] = HCQ population pharmacokinetics, whole blood concentrations by HPLC-MS/MS; format: in vivo, human
How it was run: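 HCQ 400 or 600 mg twice daily was given with everolimus, with a draw at each visit plus intensive sampling in a few patients (pre-dose, 15 min, 30 min, 1, 2, 3, 4, 6 h). Heparinized whole blood was stored at −70 °C and spiked with d4-HCQ internal standard. It was acetonitrile/methanol-precipitated and run on LC-MS/MS (positive ESI, MRM 337.275→248.152) in duplicate. The curve was 1–7500 ng/mL (LLOQ 1.0 ng/mL). A 2-compartment first-order-absorption model was fitted.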

[5] = no reference given; cited from earlier work
[6] = 2-compartment population PK model, 27 patients, oral HCQ
[7] = 1000 bootstrap runs, population PK model

What does the source list for CO[C@H]1C[C@@H]2CC[C@@H](C)[C@@](O)(O2)C(=O)C(=O)N2CCCC[C@H]2C(=O)O[C@H]([C@H](C)C[C@@H]2CC[C@@H](OCCO)[C@H](OC)C2)CC(=O)[C@H](C)/C=C(\C)[C@@H](O)[C@@H](OC)C(=O)[C@H](C)C[C@H](C)/C=C/C=C/C=C/1C [everolimus, Everolimus]?
Drug-induced change in autophagic vesicles in PBMC [1]: no significant drug-induced changes; Hazard ratio for PFS, everolimus versus placebo ([2]; 95% CI 0.22–0.40, p<0·0001): 0.30; Median PFS, everolimus alone, CHECKMATE 025 [2]: 4.6 months; Median PFS, everolimus alone, METEOR [2]: 3.8 months; Response rate, everolimus single agent [2]: 1%; Median PFS, everolimus alone, RECORD-1 ([2]; everolimus 10 mg daily after TKI progression): 4.01 months and 4 months

Which “mTOR inhibition in PBMC” value (mTOR) does the source give for CO[C@H]1C[C@@H]2CC[C@@H](C)[C@@](O)(O2)C(=O)C(=O)N2CCCC[C@H]2C(=O)O[C@H]([C@H](C)C[C@@H]2CC[C@@H](OC(=O)C(C)(CO)CO)[C@H](OC)C2)CC(=O)[C@H](C)/C=C(\C)[C@@H](O)[C@@H](OC)C(=O)[C@H](C)C[C@H](C)/C=C/C=C/C=C/1C [temsirolimus] here?
The value was “sustained mTOR inhibition”.

Which “Recommended phase II dose (RP2D) of HCQ” value [3] does the source give for CCN(CCO)CCCC(C)Nc1ccnc2cc(Cl)ccc12 (stereo not drawn) [HCQ, Hydroxychloroquine] here?
The value was 600 mg.

And the “Cl/F, apparent oral clearance, Model estimate” value [4, 6]?
Its value is 7.98 L/h.

And the “Q, intercompartmental clearance, Model estimate” value [4, 6]?
The value was 14.98 L/h.

What about the “V2/F, apparent peripheral volume of distribution, Model estimate” value [4, 6] of the same compound?
The value was 3604.83 L.

And the “Ka, absorption rate constant, Model estimate” value ([4]; 2-compartment population PK model, 163 blood samples from 27 patients, oral HCQ)?
Its value is 0.93 h.

And the “Cl/F, apparent oral clearance, Bootstrap Estimate” value [4, 7]?
The value was 8.00 L/h.

And the “Ka, absorption rate constant, Bootstrap Estimate” value [4, 7]?
The value was 1.00 h.

What about the “Q, intercompartmental clearance, Bootstrap Estimate” value [4, 7] of the same compound?
The value was 15.02 L/h.

And the “V2/F, apparent peripheral volume of distribution, Bootstrap Estimate” value [4, 7]?
The value was 3598.91 L.

And the Vd/F ([4]; human, whole blood, po)?
The Vd/F was 600 L.

And the Plasma protein binding [5]?
Its Plasma protein binding is “not extensively bound to plasma proteins”.
